Measured values taken from ChEMBL document CHEMBL3259658, “Discovery of BI 224436, a Noncatalytic Site Integrase Inhibitor (NCINI) of HIV-1” (ACS Med Chem Lett, 2014).

Legend:
[1] = system: Human immunodeficiency virus 1; assay: Antiviral activity against HIV1 HxB2 harboring integrase A124/T125 mutant by cell based luciferase reporter gene assay; format: functional, organism-based; conditions: Human immunodeficiency virus 1, HxB2
Summary of the method: (§1)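 Cell-based luciferase reporter gene assay of HIV-1 replication. Virus was HxB2 (IN A124/T125), wild-type NL4.3 (T124/T125), or recombinant NL4.3 carrying IN variants A124/T125, A124/A125, N124/T125, N124/A125 or T124/A125 (T125A). EC50 is the mean of at least two experiments. Where three or more experiments were run, relative SD was 12–43%.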

[2] = target: T1, Human immunodeficiency virus type 1 integrase (Human immunodeficiency virus 1, UniProt Q7ZJM1); assay: Inhibition of HIV1 integrase by LTR cleavage assay
[3] = target: T1, Human immunodeficiency virus type 1 integrase; assay: Binding affinity to HIV1 integrase by displacement assay; conditions: read-out: Kd(app)
Summary of the method: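 The displacement assay against HIV-1 integrase gives the value as an apparent dissociation constant (Kd-app).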

[4] = system: Human immunodeficiency virus 1; assay: Antiviral activity against HIV1 NL4.3 harboring integrase T124/A125 mutant by cell based luciferase reporter gene assay; format: functional, organism-based; conditions: Human immunodeficiency virus 1, NL4.3; summary of the method: as §1
[5] = system: Human immunodeficiency virus 1; assay: Antiviral activity against HIV1 NL4.3 harboring integrase T125A mutant by cell based luciferase reporter gene assay in presence of 50% human serum; format: functional; set-up: reference not given here
Summary of the method: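 Luciferase reporter gene assay with recombinant NL4.3 carrying the IN T125A substitution. […] Each value is the mean of at least two experiments.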

[6] = Half life in human liver microsomes; format: ADME
[7] = Half life in rat liver microsomes; format: ADME
[8] = Apparent permeability across human Caco2 cells; format: ADME, cell-based; conditions: Caco-2
Cytochrome P450 3A4 = Cytochrome P450 3A4 (Homo sapiens, UniProt P08684); assay: Inhibition of CYP3A4 (unknown origin); format: ADME
[9] = system: Human immunodeficiency virus 1; assay: Antiviral activity against HIV1 NL4.3 harboring integrase N124/A125 mutant by cell based luciferase reporter gene assay; format: functional, organism-based; conditions: Human immunodeficiency virus 1, NL4.3; summary of the method: as §1
[10] = system: Human immunodeficiency virus 1; assay: Antiviral activity against HIV1 NL4.3 harboring integrase A124/A125 mutant by cell based luciferase reporter gene assay; format: functional, organism-based; conditions: Human immunodeficiency virus 1, NL4.3; summary of the method: as §1
[11] = system: Human immunodeficiency virus 1; assay: Antiviral activity against HIV1 NL4.3 harboring integrase N124/T125 mutant by cell based luciferase reporter gene assay; format: functional, organism-based; conditions: Human immunodeficiency virus 1, NL4.3; summary of the method: as §1
[12] = Oral bioavailability in rat at 0.4 mg/kg; format: ADME, organism-based; conditions: in vivo
[13] = Half life in rat at 0.2 mg/kg, iv and 0.4 mg/kg, po; format: ADME, organism-based; conditions: in vivo
Cytochrome P450 2D6 = Cytochrome P450 2D6 (Homo sapiens, UniProt P10635); assay: Inhibition of CYP2D6 (unknown origin); format: ADME
[14] = system: Human immunodeficiency virus 1; assay: Antiviral activity against HIV1 NL4.3 harboring integrase T124/T125 mutant by cell based luciferase reporter gene assay; format: functional, organism-based; conditions: Human immunodeficiency virus 1, NL4.3; summary of the method: as §1
[15] = system: Human immunodeficiency virus 1; assay: Antiviral activity against HIV1 NL4.3 harboring integrase A124/T125 mutant by cell based luciferase reporter gene assay; format: functional, organism-based; conditions: Human immunodeficiency virus 1, NL4.3; summary of the method: as §1
[16] = Solubility of the compound at pH 6.8; format: physicochemical; conditions: buffer
Summary of the method: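 Solubility was measured at pH 6.8 on the amorphous powder form of the compound.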

[17] = system: Human immunodeficiency virus 1; assay: Ratio of EC50 for HIV1 NL4.3 harboring integrase T124/A125 mutant to EC50 for HIV1 HxB2 harboring integrase A124/T125 mutant

T1 sequence (Q7ZJM1 whole entry): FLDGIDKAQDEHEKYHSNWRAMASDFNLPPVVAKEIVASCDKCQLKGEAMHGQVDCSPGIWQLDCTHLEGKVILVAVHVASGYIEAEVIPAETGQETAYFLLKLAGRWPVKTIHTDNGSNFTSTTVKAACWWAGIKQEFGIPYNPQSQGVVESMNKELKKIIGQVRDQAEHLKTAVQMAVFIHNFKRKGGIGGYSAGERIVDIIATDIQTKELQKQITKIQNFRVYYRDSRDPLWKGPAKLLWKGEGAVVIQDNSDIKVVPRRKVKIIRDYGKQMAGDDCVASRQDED
Sequence of Cytochrome P450 2D6 (P10635 whole entry): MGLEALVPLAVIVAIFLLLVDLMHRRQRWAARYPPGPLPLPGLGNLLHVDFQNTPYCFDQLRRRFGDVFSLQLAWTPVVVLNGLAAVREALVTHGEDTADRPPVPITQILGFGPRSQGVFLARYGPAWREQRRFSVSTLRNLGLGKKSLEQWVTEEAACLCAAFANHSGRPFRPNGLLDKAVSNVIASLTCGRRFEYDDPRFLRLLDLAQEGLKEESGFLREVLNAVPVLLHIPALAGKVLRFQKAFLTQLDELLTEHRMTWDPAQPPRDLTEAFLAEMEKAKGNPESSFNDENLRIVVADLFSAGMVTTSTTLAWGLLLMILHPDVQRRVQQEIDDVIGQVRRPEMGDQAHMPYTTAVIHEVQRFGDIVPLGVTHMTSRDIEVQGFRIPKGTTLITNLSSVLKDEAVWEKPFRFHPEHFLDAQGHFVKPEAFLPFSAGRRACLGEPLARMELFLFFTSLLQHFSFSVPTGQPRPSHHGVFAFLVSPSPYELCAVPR
Sequence of Cytochrome P450 3A4 (P08684 whole entry): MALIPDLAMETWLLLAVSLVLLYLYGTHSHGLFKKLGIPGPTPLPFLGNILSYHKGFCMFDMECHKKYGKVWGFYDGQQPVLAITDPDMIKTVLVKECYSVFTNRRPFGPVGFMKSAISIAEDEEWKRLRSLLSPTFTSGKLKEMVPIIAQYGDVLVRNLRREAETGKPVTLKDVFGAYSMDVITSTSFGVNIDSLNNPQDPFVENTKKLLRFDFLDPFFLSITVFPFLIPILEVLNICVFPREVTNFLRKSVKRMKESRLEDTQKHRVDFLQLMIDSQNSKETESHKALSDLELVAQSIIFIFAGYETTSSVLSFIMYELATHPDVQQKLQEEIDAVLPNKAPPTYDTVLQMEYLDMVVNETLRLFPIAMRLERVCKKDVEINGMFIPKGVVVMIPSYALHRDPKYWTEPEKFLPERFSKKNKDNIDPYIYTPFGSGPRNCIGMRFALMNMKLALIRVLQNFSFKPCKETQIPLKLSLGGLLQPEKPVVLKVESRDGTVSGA

Structure (SMILES)	EC50 [1] [nM]	Kd [3] [nM]	EC50 [4] [nM]	further results
CCCC(C(=O)O)c1c(C)nc2ccc(Br)cc2c1-c1ccc(Cl)cc1 (configuration not stated)	920	–	–	IC50 [2]: 77 nM
Cc1nc2ccc(Br)cc2c(-c2ccc(Cl)cc2)c1[C@H](OC(C)C)C(=O)O	130	280	–	–
Cc1nc2ccccc2c(-c2ccc(Cl)cc2)c1CC(=O)O	> 43000	–	–	–
Cc1nc2ccc(Cl)cc2c(-c2ccccc2)c1CC(=O)O	> 40000	–	–	–
Cc1nc2ccc(Br)cc2c(-c2ccccc2)c1CC(=O)O	> 33000	–	–	–
Cc1ccc2c(-c3ccc4c(c3Cl)CCCO4)c([C@H](OC(C)(C)C)C(=O)O)c(C)nc2c1	2	–	22	fold change (FC) [5]: 83
COC(C(=O)O)c1c(C)nc2ccc(Br)cc2c1-c1ccc(Cl)cc1 (configuration not stated)	990	–	–	IC50 [2]: 40 nM
Cc1ccc2c(-c3ccc(Cl)cc3)c([C@H](OC(C)(C)C)C(=O)O)c(C)nc2c1	13	40	130	half-life [6]: 0.417 h; fold change (FC) [5]: 25
Cc1nc2cc(F)ccc2c(-c2ccc(Cl)cc2)c1[C@H](OC(C)(C)C)C(=O)O	26	68	91	–
Cc1ccc2c(-c3ccc4c(c3Cl)NCCO4)c([C@H](OC(C)(C)C)C(=O)O)c(C)nc2c1	–	–	29	half-life [6]: 1.08 h; fold change (FC) [5]: 15
Cc1nc2ccccc2c(-c2ccc3c4c(ccnc24)CCO3)c1[C@H](OC(C)(C)C)C(=O)O [BI-224436]	11	–	–	half-life [7]: > 5 h; Papp [8]: 14 ×10⁻⁶ cm/s; IC50 (Cytochrome P450 3A4): 23000 nM; EC50 [9]: 11 nM; half-life [6]: 3.5 h; EC50 [10]: 11 nM; EC50 [11]: 11 nM; bioavailability [12]: 54%; half-life [13]: 8.8 h; IC50 (Cytochrome P450 2D6): > 30000 nM; EC50 [14]: 11 nM; fold change (FC) [5]: 2.1; EC50 [15]: 11 nM; solubility [16]: > 850 µg/mL
Cc1nc2cc(Cl)ccc2c(-c2ccc(Cl)cc2)c1[C@H](OC(C)(C)C)C(=O)O	31	140	120	–
Cc1ccc2c(-c3ccc4c5c(ccnc35)CCO4)c([C@H](OC(C)(C)C)C(=O)O)c(C)nc2c1	6	–	21	half-life [6]: 3.5 h; fold change (FC) [5]: 4.7
Cc1ccc(-c2c(CC(=O)O)c(C)nc3ccc(Br)cc23)cc1	20000	–	–	IC50 [2]: 350 nM
CO[C@H](C(=O)O)c1c(C)nc2ccc(Br)cc2c1-c1ccc(Cl)cc1	450	4700	–	IC50 [2]: 28 nM
Cc1nc2ccc(F)cc2c(-c2ccc(Cl)cc2)c1[C@H](OC(C)(C)C)C(=O)O	28	61	70	–
Cc1ccc2c(-c3ccc4c(c3)CCCO4)c([C@H](OC(C)(C)C)C(=O)O)c(C)nc2c1	7	–	22	half-life [6]: 1.1 h; fold change (FC) [5]: 66
Cc1nc2ccccc2c(-c2ccc(Cl)cc2)c1[C@H](OC(C)(C)C)C(=O)O	23	49	110	–
Cc1nc2ccc(Br)cc2c(-c2ccc(Cl)cc2)c1[C@H](OC(C)(C)C)C(=O)O	78	150	610	Ratio EC50 [17]: 8
Cc1nc2ccc(Br)cc2c(-c2ccc(Cl)cc2)c1C(C)C(=O)O (configuration not stated)	13000	–	–	IC50 [2]: 310 nM
CO[C@@H](C(=O)O)c1c(C)nc2ccc(Br)cc2c1-c1ccc(Cl)cc1	47000	–	–	IC50 [2]: 3100 nM
Cc1nc2ccc(Br)cc2c(-c2ccc(Cl)cc2)c1CC(=O)O	16000	–	–	IC50 [2]: 270 nM
Cc1ccc2nc(C)c([C@H](OC(C)(C)C)C(=O)O)c(-c3ccc(Cl)cc3)c2c1	27	48	160	–
Cc1ccc2c(-c3cccc4cccnc34)c([C@H](OC(C)(C)C)C(=O)O)c(C)nc2c1	34	–	300	half-life [6]: > 5 h; fold change (FC) [5]: 4
